ABHD4 inh: inhibits mouse alpha/beta hydrolase domain 4. inhibition, % at 8.92 µM. AID 720543. Q8VD66. actives 0.54% (n = 370,000). purified mABHD4, FP-Rh probe fluorescence polarization;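 active means inhibition exceeding the mean over every tested compound plus 3 SD, cut at about 30% in these data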;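 further: 0% = plate median of compound wells and 100% = S159A mutant with DMSO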
Target sequence (Q8VD66 whole entry, looked up, the tested form may be a part): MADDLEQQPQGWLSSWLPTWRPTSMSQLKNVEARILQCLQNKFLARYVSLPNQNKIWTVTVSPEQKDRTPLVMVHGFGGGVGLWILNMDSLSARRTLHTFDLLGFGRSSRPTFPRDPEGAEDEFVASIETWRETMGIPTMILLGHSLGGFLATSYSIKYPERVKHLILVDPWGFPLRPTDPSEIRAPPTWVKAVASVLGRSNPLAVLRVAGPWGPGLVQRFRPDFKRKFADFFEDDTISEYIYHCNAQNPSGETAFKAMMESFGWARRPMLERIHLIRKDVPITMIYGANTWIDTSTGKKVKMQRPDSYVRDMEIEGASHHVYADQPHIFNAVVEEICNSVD
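Assay system: wild-type mouse ABHD4 protein; compound: single nominal dose of 8.92 µM, 0.89% DMSO final; schedule: 45 min + 60 min at 25 °C; measured by: FP readout, ex 525 nm / em 598 nm; evaluation: % inhibition of FP-Rh probe binding versus controls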
HTRA1 inhibitor: blocks human HTRA1 serine peptidase | Q92743 | recombinant HTRA1, FP-rhodamine activity-based probe, fluorescence polarization | inhibition, % at 5.96 µM | actives 0.5% (n = 340,000) | AID 504803; in the data active means inhibition above about 36%;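 further: 0% = enzyme with DMSO and 100% = wells lacking enzyme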
TCR-CD3 inh: inhibitors of human TCR-CD3 interaction. inhibition, % at 9.4 µM. actives 0.37% (n = 360,000). TAMRA-labeled TCR probe fluorescence, biochemical; in the data active means inhibition above about 19%;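 further: recombinant mutant TCR 2C K166C tagged with TAMRA read by polarization; 0% = receptor in buffer alone and 100% = receptor with positive control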
SIAE primary: human SIAE inhibition, primary screen; Q9HAT2; SIAE FP-Rh probe binding, fluorescence polarization; inhibition, % at 9.66 µM; actives 0.69% (n = 370,000); AID 1053197;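 active means inhibition above a cutoff: mean of compounds within the control limits plus 3 SD of those, cut at about 17% in these data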;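 further: 0% = plate median of compound wells and 100% = probe without SIAE protein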
Fam108B inh: blocks mouse Fam108B hydrolase in RBBP9 counter-screen; recombinant Fam108B, FP-Rh probe fluorescence polarization; inhibition, % at 9.51 µM; actives 0.33% (n = 300,000); AID 1947;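 active means inhibition above the screen mean inhibition plus 3 SD, computed separately per campaign, cut at about 18% in these data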;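 further: inhibitors lower polarization as less probe binds the enzyme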
PME-1 primary: PME-1 (human) inhibition. Q9Y570. inhibition, % at 5.9 µM. recombinant PME-1, FP-Rh probe fluorescence polarization. actives 0.53% (n = 320,000). AID 2130;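 active means inhibition above the campaign mean of all compounds plus 3 SD, cut at about 26% in these data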;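 further: competitive labeling of PME-1 active site by serine hydrolase directed probe; 0% = PME-1 with DMSO and 100% = wells lacking PME-1 enzyme; inhibitors block probe labeling so polarization falls and inhibition rises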
SIAE confirm: human SIAE inhibition, confirmation; SIAE FP-Rh activity-based probe, fluorescence polarization; actives 13% (n = 2,300); inhibition, % at 9.66 µM; shares compounds with SIAE primary;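 active means mean inhibition of the replicates above the hit cutoff set in the primary screen, cut at about 17% in these data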;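 further: 0% = SIAE with DMSO and probe and 100% = probe without SIAE; inhibitors lower polarization as more probe stays unbound to SIAE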
Numbers without * were called inactive; / = no result given; ! = not active in a repeat. An excerpt weighted towards active compounds, which were near 1.8% of everything screened.

SMILES	ABHD4 inh	HTRA1 inhibitor	TCR-CD3 inh	SIAE primary	Fam108B inh	PME-1 primary	SIAE confirm
CC(=O)Nc1c(-c2ccc(C)cc2)nc2ncccn12	10	/	/	-2	/	/	/
Cc1c(NC(=S)NC(=O)c2cccc(Br)c2)c(=O)n(-c2ccccc2)n1C	-1	-5	1	17*	3	-1	3
CC1=C(C(=O)N(C)C)CC(CC(=O)NCCCCc2ccccc2)C(=O)N1Cc1ccc(F)cc1 (configuration not stated)	0	4	-4	10	/	/	/
CCOc1ccc(Oc2ccc(NC(=O)CSc3nncn3C)cc2)cc1	11	-8	1	19*	/	/	-3
CN1CC=C2C(C#N)=C(N)C(C#N)(C#N)C(CCc3ccccc3)C2C1 (configuration not stated)	/	14	/	/	2	3	/
CCCn1cnc2cc(NCc3cccc(OC)c3O)ccc21	9	12	4	25*	2	8	5
COc1ccccc1NS(=O)(=O)c1ccc(C)c(C(N)=O)c1	9	6	2	-3	0	7	/
CN(C)c1ccc(N=Cc2nc(-c3ccccc3)oc2O)cc1	1	1	1	18*	7	1	15
O=C(CSc1nc2ccccc2nc1N1CCCCC1)N1CCN(S(=O)(=O)c2cc(Cl)ccc2Cl)CC1	4	/	/	-2	/	/	/
O=C(CN1CCCc2ccccc21)N/N=C/c1ccccc1	11	8	-2	6	4	0	/
O=C(CNS(=O)(=O)c1cccc(Br)c1)NCCCc1ccccc1	-5	-5	-1	20*	1	-3	-9
COc1ccc(-n2nc3ccc(N)cc3n2)cc1Cl	-19	0	3	72*	13	10	0
O=C(OCC(=O)N1CCN(C(=O)c2ccco2)CC1)c1ccccc1NCCO	4	7	-8	24*	-2	-4	1
O=C(Cc1ccccc1[N+](=O)[O-])c1ccc2c(c1)OCO2	3	-3	5	6	/	/	/
CCOC(=O)N(C)c1c(CC)nc2c(OCc3ccc(S(C)(=O)=O)cc3)cccn12	11	/	0	11	/	/	/
CCn1c2ccccc2c2cc(C=NNC(=O)c3cc(-c4ccc(OC)cc4)n[nH]3)ccc21	-32	/	/	-21	/	/	/
Cc1ccn2c(Nc3ccccc3C)c(-c3ccccn3)nc2c1	7	10	-9	18*	0	4	5
CCC(c1nc2ccccc2[nH]1)n1c(C)nc2ccccc21 (configuration not stated)	-2	/	7	2	/	/	/
CCOc1c(OC(C)=O)ccc(/C=C2\N=C(SCC)SC2=O)c1[N+](=O)[O-]	23	13	13	4	2	4	/
Cc1nc2ccccc2n1CC(=O)c1ccccc1	-3	-6	2	8	-4	-3	/
CCCC(=O)N1CCCC1(C)C(=O)NCc1ccc(F)cc1Cl (configuration not stated)	2	/	2	-4	/	/	/
O=C(c1cccc(Cl)c1)N1CCN(c2ccnc3cc(Cl)ccc23)CC1	-1	/	/	-2	/	/	/
CCOc1cc(OCC)cc(C(=O)N2CCC[C@@H]2C(=O)N2CCC[C@@H]2C(=O)NCc2cccc(OC)c2)c1	-4	/	-2	6	/	/	/
CCn1nc([N+](=O)[O-])c(C(C#N)c2nc3ccccc3n2C)c(Cl)c1=O (configuration not stated)	19	11	1	3	8	17	/
OC[C@@H]1CN(Cc2ccc3c(c2)OCO3)C[C@H](n2cnc3c(NCc4ccc(F)cc4)ncnc32)O1	3	/	-9	-1	/	/	/
CCc1cccc(NC(=O)Nc2cccs2)c1	-1	3	0	17*	6	14	4
O=C(NCc1ccccc1)C1Nc2ccc(OC(F)(F)F)cc2C2C=CCC12 (configuration not stated)	12	17	-3	10	3	3	/
CCCCCC(=O)Nc1ccc(S(=O)(=O)NC2=NCCCCC2)cc1	-1	1	6	-2	/	5	/
Nc1ccc2nc(-c3cc(Cl)c(N)c(Cl)c3)[nH]c2c1	22	32	-11	24*	18	26	13
Cc1ccc(S(=O)(=O)Nc2ccc3c(c2)nc(CCN2CCN(c4ccccn4)CC2)n3C)cc1	0	2	7	19*	6	3	-1
